Experimental data from publication PMC3149845 (The Journal of neuroscience : the official journal of the …, 2011).
“Also recorded” adds a separate entry of the source. Where two headings read alike, the source gives them in different places. Peptide text beside a SMILES is read from it.

Tests used:
smTas1R2/smTas1R3 = smTas1R2/smTas1R3 (Saimiri sciureus, UniProt A3QP08); assay: Ca2+ mobilization, wild type squirrel monkey sweet taste receptor; format: cell-based, squirrel monkey (Saimiri sciureus); conditions: HEK293E cells with Gα16-gust44
Chain of smTas1R2/smTas1R3 (A3QP08 20-834): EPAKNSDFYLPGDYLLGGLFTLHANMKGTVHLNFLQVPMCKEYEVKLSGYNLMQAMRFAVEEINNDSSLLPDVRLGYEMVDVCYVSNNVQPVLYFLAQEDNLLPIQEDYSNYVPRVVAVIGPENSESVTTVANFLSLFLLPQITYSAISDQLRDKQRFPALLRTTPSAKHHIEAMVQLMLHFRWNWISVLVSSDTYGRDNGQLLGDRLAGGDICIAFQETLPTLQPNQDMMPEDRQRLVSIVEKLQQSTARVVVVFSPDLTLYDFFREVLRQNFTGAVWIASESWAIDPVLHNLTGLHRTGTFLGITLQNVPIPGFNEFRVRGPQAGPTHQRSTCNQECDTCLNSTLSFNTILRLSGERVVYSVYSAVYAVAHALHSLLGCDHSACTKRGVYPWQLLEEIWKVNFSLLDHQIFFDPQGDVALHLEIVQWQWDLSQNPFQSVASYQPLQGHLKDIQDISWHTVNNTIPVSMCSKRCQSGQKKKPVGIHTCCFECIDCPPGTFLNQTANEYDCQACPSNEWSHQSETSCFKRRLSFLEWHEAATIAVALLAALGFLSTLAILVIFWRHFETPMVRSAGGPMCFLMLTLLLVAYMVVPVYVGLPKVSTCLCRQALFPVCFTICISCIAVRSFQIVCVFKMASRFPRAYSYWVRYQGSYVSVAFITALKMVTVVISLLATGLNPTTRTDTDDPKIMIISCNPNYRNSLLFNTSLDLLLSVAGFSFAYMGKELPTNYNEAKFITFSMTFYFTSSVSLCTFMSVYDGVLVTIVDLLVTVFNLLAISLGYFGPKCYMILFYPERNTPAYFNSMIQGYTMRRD
hTas1R2:D142E+hTas1R3 = hTas1R2:D142E+hTas1R3 (Homo sapiens, UniProt Q8TE23, D142E); assay: Ca2+ mobilization, mutated human receptor; format: cell-based; conditions: aspartame 10mM, neotame 1mM, sucralose 2 mM; compared with hTas1R2/hTas1R3
Chain of hTas1R2:D142E+hTas1R3 (Q8TE23 20-839 D142E, one chain of several): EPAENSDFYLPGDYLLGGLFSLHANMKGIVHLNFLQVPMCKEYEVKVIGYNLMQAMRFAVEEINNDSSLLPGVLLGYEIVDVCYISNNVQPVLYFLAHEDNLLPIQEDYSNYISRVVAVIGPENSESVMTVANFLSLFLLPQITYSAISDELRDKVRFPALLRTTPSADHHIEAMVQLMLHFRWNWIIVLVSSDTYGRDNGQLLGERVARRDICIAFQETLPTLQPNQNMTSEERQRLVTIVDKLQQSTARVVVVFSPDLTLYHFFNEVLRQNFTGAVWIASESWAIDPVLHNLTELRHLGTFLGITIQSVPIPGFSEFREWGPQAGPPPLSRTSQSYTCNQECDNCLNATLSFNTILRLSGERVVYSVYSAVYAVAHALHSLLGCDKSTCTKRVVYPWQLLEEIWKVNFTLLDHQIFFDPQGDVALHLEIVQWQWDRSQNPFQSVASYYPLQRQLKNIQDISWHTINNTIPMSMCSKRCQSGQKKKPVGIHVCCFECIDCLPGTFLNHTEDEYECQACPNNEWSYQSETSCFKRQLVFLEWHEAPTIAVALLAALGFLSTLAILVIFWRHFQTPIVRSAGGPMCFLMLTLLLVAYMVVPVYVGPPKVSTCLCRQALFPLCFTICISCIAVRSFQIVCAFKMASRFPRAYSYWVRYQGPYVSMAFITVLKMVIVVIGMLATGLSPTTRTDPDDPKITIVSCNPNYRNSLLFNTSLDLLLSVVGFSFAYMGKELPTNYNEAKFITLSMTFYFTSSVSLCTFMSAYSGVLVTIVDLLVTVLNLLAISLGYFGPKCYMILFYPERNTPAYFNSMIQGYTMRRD
In short: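 HEK293E cells grown at 37°C in Opti-MEM with 5% FBS and seeded at 50,000/well. Cells co-lipofected with Tas1R plasmids and Gα16-gust44 (0.06 μg each per well); medium changed at 20 h, assayed 24 h later. Cells loaded 1 h with Fluo-4 AM in HEPES-buffered HBSS. Tastant added at 30 s; fluorescence (ex 488/em 525 nm) read every 2 s for 150 s more. ΔF/F normalised to human receptor maximal sucralose response; mean ± SEM, three independent experiments.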

[1] = target: T1, hTas1R2:I67S/D142E+hTas1R3 (Homo sapiens, UniProt Q8TE23, D142E/I67S); assay: Ca2+ mobilization, mutated human receptor; format: cell-based; conditions: for calcium response to sweetener: aspartame 10mM, neotame 1mM, sucralose 2 mM, compared with hTas1R2/hTas1R3; for response in dose-response experiment: versus hTas1R2+hTas1R3
T1 sequence (Q8TE23 20-839 I67S/D142E): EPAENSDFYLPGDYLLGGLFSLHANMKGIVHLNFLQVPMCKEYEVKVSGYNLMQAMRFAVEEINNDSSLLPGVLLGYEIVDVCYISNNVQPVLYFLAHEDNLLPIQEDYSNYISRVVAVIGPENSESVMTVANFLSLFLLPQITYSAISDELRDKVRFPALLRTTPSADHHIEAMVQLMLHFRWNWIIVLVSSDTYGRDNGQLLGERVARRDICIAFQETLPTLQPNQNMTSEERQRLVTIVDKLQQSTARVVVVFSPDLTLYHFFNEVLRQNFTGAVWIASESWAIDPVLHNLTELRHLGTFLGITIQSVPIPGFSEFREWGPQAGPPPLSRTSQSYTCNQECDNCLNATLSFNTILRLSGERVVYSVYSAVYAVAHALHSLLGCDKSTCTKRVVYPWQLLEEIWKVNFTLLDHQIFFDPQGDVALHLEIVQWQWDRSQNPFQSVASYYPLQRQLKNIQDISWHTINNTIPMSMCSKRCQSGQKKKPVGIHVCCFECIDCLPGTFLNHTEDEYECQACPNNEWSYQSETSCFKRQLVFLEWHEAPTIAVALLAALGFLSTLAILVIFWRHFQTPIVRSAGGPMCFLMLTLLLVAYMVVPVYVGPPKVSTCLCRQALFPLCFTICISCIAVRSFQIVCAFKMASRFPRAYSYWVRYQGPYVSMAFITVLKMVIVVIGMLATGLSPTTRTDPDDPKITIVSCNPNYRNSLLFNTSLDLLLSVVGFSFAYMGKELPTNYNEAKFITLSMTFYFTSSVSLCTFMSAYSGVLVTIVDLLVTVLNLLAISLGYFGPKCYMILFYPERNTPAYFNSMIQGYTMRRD
T1 sequence (Q7RTX0 21-852 partner): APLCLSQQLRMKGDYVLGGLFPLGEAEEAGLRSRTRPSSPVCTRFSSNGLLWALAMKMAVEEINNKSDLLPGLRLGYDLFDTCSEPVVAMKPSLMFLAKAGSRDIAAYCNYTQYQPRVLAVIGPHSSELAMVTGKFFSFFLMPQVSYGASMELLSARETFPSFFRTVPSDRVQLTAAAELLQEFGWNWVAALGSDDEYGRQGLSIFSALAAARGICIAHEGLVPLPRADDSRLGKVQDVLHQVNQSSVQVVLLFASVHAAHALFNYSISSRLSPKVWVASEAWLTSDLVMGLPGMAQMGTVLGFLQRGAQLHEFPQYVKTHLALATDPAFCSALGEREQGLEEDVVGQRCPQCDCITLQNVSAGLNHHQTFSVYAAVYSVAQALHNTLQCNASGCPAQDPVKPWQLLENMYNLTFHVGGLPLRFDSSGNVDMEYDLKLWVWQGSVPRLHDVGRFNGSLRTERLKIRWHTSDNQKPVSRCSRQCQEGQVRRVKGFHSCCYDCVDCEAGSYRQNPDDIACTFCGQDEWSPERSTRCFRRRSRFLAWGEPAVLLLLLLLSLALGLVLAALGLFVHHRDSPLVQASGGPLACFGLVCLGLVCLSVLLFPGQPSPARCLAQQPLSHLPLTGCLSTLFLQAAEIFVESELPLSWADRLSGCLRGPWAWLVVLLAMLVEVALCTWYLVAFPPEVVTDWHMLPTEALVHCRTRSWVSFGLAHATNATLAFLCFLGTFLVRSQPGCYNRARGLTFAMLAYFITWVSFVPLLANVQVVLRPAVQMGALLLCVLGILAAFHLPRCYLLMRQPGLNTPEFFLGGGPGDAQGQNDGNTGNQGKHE

[2] = target: smTas1R2:T40S/E142D+smTas1R3 (Saimiri sciureus, UniProt A3QP08, E142D/T40S); assay: Ca2+ mobilization, mutated squirrel monkey receptor; format: cell-based, squirrel monkey (Saimiri sciureus); conditions: for response in dose-response experiment: versus smTas1R2+smTas1R3
Chain of smTas1R2:T40S/E142D+smTas1R3 (A3QP08 20-834 T40S/E142D): as the sequence (A3QP08 20-834) above, with T21S, E123D counted along it

[3] = target: smTas1R2:T40S/S67I+smTas1R3 (Saimiri sciureus, UniProt A3QP08, S67I/T40S); assay: as above; format: cell-based, squirrel monkey (Saimiri sciureus); conditions: aspartame 10mM, neotame 1mM, sucralose 2 mM
Chain of smTas1R2:T40S/S67I+smTas1R3 (A3QP08 20-834 T40S/S67I): as the sequence (A3QP08 20-834) above, with T21S, S48I counted along it

[4] = ΔF/F normalized to maximum response of hTas1R2/hTas1R3 to neotame
[5] = HEK293E cells with Gα16-gust44, dose-response, calcium mobilization

| SMILES | response in dose-response experiment (smTas1R2/smTas1R3) | calcium response to sweetener (hTas1R2:D142E+hTas1R3) | calcium response to sweetener [1] | response in dose-response experiment ([1]; dose-response) | EC50 [2] [µM] | response in dose-response experiment ([2]; dose-response) | Bottom (B) of sigmoid dose-response fit [2, 4] | Top (T) of sigmoid dose-response fit [2, 4] | calcium response to sweetener [3] | EC50 [1, 5] [µM] | Bottom (B) of sigmoid dose-response fit [1, 4] | Top (T) of sigmoid dose-response fit [1, 4] | EC50 [2, 5] [µM] |
| --- | --- | --- | --- | --- | --- | --- | --- | --- | --- | --- | --- | --- | --- |
| COC(=O)[C@H](Cc1ccccc1)NC(=O)[C@@H](N)CC(=O)O [aspartame, L-α-aspartly-L-phenylalanine methyl ester] (H-Asp-Phe-OMe) | no response | almost abolished; also recorded: abolishes the activity | abolition | no responses | 1400 | good response | −3.314 | 42.4 | no response | – | – | – | – |
| COC(=O)[C@H](Cc1ccccc1)NC(=O)[C@H](CC(=O)O)NCCC(C)(C)C [neotame] | no response | significantly decreased | significant reduction | weaker responses | – | good responses | – | 69.46 | no response | 4700 | −1.772 | 51.81 | 2100 |
